Data reported in ChEMBL document CHEMBL5724801, “EUbOPEN Chemogenomics Library - Multiplex” (2024).
Where “and” joins values, the source holds several entries; their conditions need not be identical. Equal values may be shown once.

Test system: Fibroblast
Assay: Multiplex assay against human fibroblast
Type: toxicity, cell-based
Method in brief: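 On a CQ1 microscope at 37°C and 5% CO2, live cells were imaged after compound addition. They had been stained at seeding with Hoechst33342, BioTracker Green Microtubule Cytoskeleton Dye, MitoTracker Red and Annexin V Alexa Fluor 680. CellPathfinder machine-learning gating assigned cells to Hoechst high-intensity objects or normal cells, normal cells to healthy, pyknosed or fragmented nuclei, and pyknosed cells to mitotic or apoptotic. Tubulin, mitochondrial-mass and membrane-permeability phenotypes are per cents of healthy-nucleus cells.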

[1] = 12 h, 1 µM, compound concentration 1 uM
[2] = 12 h, 10 µM, compound concentration 10 uM
[3] = 24 h, 1 µM, compound concentration 1 uM
[4] = 24 h, 10 µM, compound concentration 10 uM
[5] = 48 h, 1 µM, compound concentration 1 uM
[6] = 48 h, 10 µM, compound concentration 10 uM

Compound: COC(=O)C1=C(C)NC(C)=C(C(=O)OC(C)C)C1c1cccc2nonc12 (stereo unspecified) [ISRADIPINE]
- Population Apoptotic (%) [1]: 16.67% and 18.92%
- Population Fragmented Nuclei (%) [1]: 8.07% and 3.38%
- Population Healthy Nuclei (%) [1]: 65.84% and 81.01%
- Population Hoechst High Intensity Objects (%) [1]: 0%
- Population Membrane Permeable-Phenotype (%) [1]: 3.77% and 3.12%
- Population Mitochondria Different-Phenotype (%) [1]: 7.55% and 11.98%
- Population Mitotic Cells (%) [1]: 83.33% and 81.08%
- Population Normal (%) [1]: 100%
- Population Pyknosed Nuclei (%) [1]: 26.09% and 15.61%
- Population Tubulin-Different-Phenotype (%) [1]: 15.09% and 16.15%
- Total Cell Count [1]: 161 and 237
- Population Fragmented Nuclei (%) [2]: 12.61% and 3.08%
- Population Healthy Nuclei (%) [2]: 63.04% and 75.33%
- Population Hoechst High Intensity Objects (%) [2]: 0%
- Population Membrane Permeable-Phenotype (%) [2]: 5.52% and 7.02%
- Population Mitochondria Different-Phenotype (%) [2]: 17.24% and 19.3%
- Population Mitotic Cells (%) [2]: 94.64% and 77.55%
- Population Normal (%) [2]: 100%
- Population Pyknosed Nuclei (%) [2]: 24.35% and 21.59%
- Population Tubulin-Different-Phenotype (%) [2]: 40% and 48.54%
- Total Cell Count [2]: 230 and 227
- Population Apoptotic (%) [3]: 18.52% and 21.74%
- Population Fragmented Nuclei (%) [3]: 12.43% and 8.5%
- Population Healthy Nuclei (%) [3]: 72.97% and 82.19%
- Population Hoechst High Intensity Objects (%) [3]: 0%
- Population Membrane Permeable-Phenotype (%) [3]: 5.93% and 2.46%
- Population Mitochondria Different-Phenotype (%) [3]: 1.48% and 4.93%
- Population Mitotic Cells (%) [3]: 81.48% and 78.26%
- Population Normal (%) [3]: 100%
- Population Pyknosed Nuclei (%) [3]: 14.59% and 9.31%
- Population Tubulin-Different-Phenotype (%) [3]: 12.59% and 16.26%
- Total Cell Count [3]: 185 and 247
- Population Fragmented Nuclei (%) [4]: 9.72% and 2.69%
- Population Healthy Nuclei (%) [4]: 68.83% and 76.23%
- Population Hoechst High Intensity Objects (%) [4]: 0%
- Population Membrane Permeable-Phenotype (%) [4]: 4.12%
- Population Mitochondria Different-Phenotype (%) [4]: 8.82% and 15.88%
- Population Mitotic Cells (%) [4]: 98.11% and 80.85%
- Population Normal (%) [4]: 100%
- Population Pyknosed Nuclei (%) [4]: 21.46% and 21.08%
- Population Tubulin-Different-Phenotype (%) [4]: 39.41% and 47.06%
- Total Cell Count [4]: 247 and 223
- Population Apoptotic (%) [5]: 30% and 23.53%
- Population Fragmented Nuclei (%) [5]: 7.14% and 6.07%
- Population Healthy Nuclei (%) [5]: 81.87% and 87.04%
- Population Hoechst High Intensity Objects (%) [5]: 0%
- Population Membrane Permeable-Phenotype (%) [5]: 2.01% and 1.4%
- Population Mitotic Cells (%) [5]: 70% and 76.47%
- Population Normal (%) [5]: 100%
- Population Pyknosed Nuclei (%) [5]: 10.99% and 6.88%
- Population Tubulin-Different-Phenotype (%) [5]: 10.07% and 17.21%
- Total Cell Count [5]: 182 and 247
- Population Apoptotic (%) [6]: 33.33% and 50%
- Population Fragmented Nuclei (%) [6]: 9.58% and 5.05%
- Population Healthy Nuclei (%) [6]: 85.42% and 89.45%
- Population Hoechst High Intensity Objects (%) [6]: 0%
- Population Membrane Permeable-Phenotype (%) [6]: 1.46% and 8.72%
- Population Mitochondria Different-Phenotype (%) [6]: 14.63% and 8.72%
- Population Mitotic Cells (%) [6]: 66.67% and 50%
- Population Normal (%) [6]: 100%
- Population Pyknosed Nuclei (%) [6]: 5% and 5.5%
- Population Tubulin-Different-Phenotype (%) [6]: 24.39% and 55.38%
- Total Cell Count [6]: 240 and 218

Compound: O=C(O)CCC/C=C\CC1C(O)CC(O)C1/C=C/C(O)COc1cccc(Cl)c1 (stereo unspecified) [CLOPROSTENOL]
- Population Apoptotic (%) [1]: 41% and 20%
- Population Fragmented Nuclei (%) [1]: 15% and 22%
- Population Healthy Nuclei (%) [1]: 68% and 52%
- Population Hoechst High Intensity Objects (%) [1]: 0% and 2%
- Population Membrane Permeable-Phenotype (%) [1]: 0% and 8%
- Population Mitochondria Different-Phenotype (%) [1]: 2%
- Population Mitotic Cells (%) [1]: 58% and 80%
- Population Normal (%) [1]: 100% and 97%
- Population Pyknosed Nuclei (%) [1]: 15% and 25%
- Population Tubulin-Different-Phenotype (%) [1]: 22% and 52%
- Total Cell Count [1]: 153 and 141
- Population Apoptotic (%) [2]: 38% and 23%
- Population Fragmented Nuclei (%) [2]: 23%
- Population Healthy Nuclei (%) [2]: 58% and 43%
- Population Hoechst High Intensity Objects (%) [2]: 12% and 4%
- Population Membrane Permeable-Phenotype (%) [2]: 0% and 11%
- Population Mitochondria Different-Phenotype (%) [2]: 4% and 9%
- Population Mitotic Cells (%) [2]: 61% and 76%
- Population Normal (%) [2]: 87% and 95%
- Population Pyknosed Nuclei (%) [2]: 18% and 34%
- Population Tubulin-Different-Phenotype (%) [2]: 31% and 53%
- Total Cell Count [2]: 212 and 105
- Population Apoptotic (%) [3]: 41% and 18%
- Population Fragmented Nuclei (%) [3]: 19% and 27%
- Population Healthy Nuclei (%) [3]: 62% and 49%
- Population Hoechst High Intensity Objects (%) [3]: 0% and 3%
- Population Membrane Permeable-Phenotype (%) [3]: 1% and 7%
- Population Mitochondria Different-Phenotype (%) [3]: 3% and 5%
- Population Mitotic Cells (%) [3]: 58% and 81%
- Population Normal (%) [3]: 99% and 96%
- Population Pyknosed Nuclei (%) [3]: 18% and 23%
- Population Tubulin-Different-Phenotype (%) [3]: 26% and 53%
- Total Cell Count [3]: 161 and 144
- Population Apoptotic (%) [4]: 41% and 59%
- Population Fragmented Nuclei (%) [4]: 24% and 28%
- Population Healthy Nuclei (%) [4]: 57% and 50%
- Population Hoechst High Intensity Objects (%) [4]: 12% and 3%
- Population Membrane Permeable-Phenotype (%) [4]: 2% and 7%
- Population Mitochondria Different-Phenotype (%) [4]: 3%
- Population Mitotic Cells (%) [4]: 58% and 40%
- Population Normal (%) [4]: 87% and 96%
- Population Pyknosed Nuclei (%) [4]: 18% and 21%
- Population Tubulin-Different-Phenotype (%) [4]: 24% and 57%
- Total Cell Count [4]: 218 and 107
- Population Apoptotic (%) [5]: 65% and 36%
- Population Fragmented Nuclei (%) [5]: 21% and 37%
- Population Healthy Nuclei (%) [5]: 59% and 43%
- Population Hoechst High Intensity Objects (%) [5]: 2% and 3%
- Population Membrane Permeable-Phenotype (%) [5]: 2% and 12%
- Population Mitochondria Different-Phenotype (%) [5]: 2% and 10%
- Population Mitotic Cells (%) [5]: 34% and 64%
- Population Normal (%) [5]: 97% and 96%
- Population Pyknosed Nuclei (%) [5]: 19% and 18%
- Population Tubulin-Different-Phenotype (%) [5]: 25% and 63%
- Total Cell Count [5]: 156 and 137
- Population Apoptotic (%) [6]: 46% and 55%
- Population Fragmented Nuclei (%) [6]: 25% and 41%
- Population Healthy Nuclei (%) [6]: 57% and 49%
- Population Hoechst High Intensity Objects (%) [6]: 13% and 8%
- Population Membrane Permeable-Phenotype (%) [6]: 0% and 4%
- Population Mitochondria Different-Phenotype (%) [6]: 2% and 4%
- Population Mitotic Cells (%) [6]: 53% and 44%
- Population Normal (%) [6]: 86% and 91%
- Population Pyknosed Nuclei (%) [6]: 16% and 9%
- Population Tubulin-Different-Phenotype (%) [6]: 30% and 61%
- Total Cell Count [6]: 205 and 108

Compound: CC(C)(C)c1cc(C(C)(C)C)c(NC(=O)c2c[nH]c3ccccc3c2=O)cc1O [IVACAFTOR]
- Population Apoptotic (%) [1]: 10.53% and 22.22%
- Population Healthy Nuclei (%) [1]: 60.13% and 75%
- Population Hoechst High Intensity Objects (%) [1]: 0%
- Population Membrane Permeable-Phenotype (%) [1]: 1.09% and 0.74%
- Population Mitotic Cells (%) [1]: 89.47% and 77.78%
- Population Normal (%) [1]: 100%
- Population Pyknosed Nuclei (%) [1]: 24.84% and 20%
- Population Tubulin-Different-Phenotype (%) [1]: 15.22% and 9.63%
- Total Cell Count [1]: 153 and 180
- Population Apoptotic (%) [2]: 15.07% and 33.33%
- Population Fragmented Nuclei (%) [2]: 15.18% and 7.21%
- Population Healthy Nuclei (%) [2]: 46.6% and 73.87%
- Population Hoechst High Intensity Objects (%) [2]: 0%
- Population Membrane Permeable-Phenotype (%) [2]: 0% and 3.05%
- Population Mitochondria Different-Phenotype (%) [2]: 21.35% and 13.41%
- Population Mitotic Cells (%) [2]: 84.93% and 66.67%
- Population Normal (%) [2]: 100%
- Population Pyknosed Nuclei (%) [2]: 38.22% and 18.92%
- Population Tubulin-Different-Phenotype (%) [2]: 24.72% and 29.27%
- Total Cell Count [2]: 191 and 222
- Population Apoptotic (%) [3]: 2.7% and 8%
- Population Fragmented Nuclei (%) [3]: 9.82% and 4.92%
- Population Healthy Nuclei (%) [3]: 67.48% and 81.42%
- Population Hoechst High Intensity Objects (%) [3]: 0%
- Population Membrane Permeable-Phenotype (%) [3]: 3.64% and 2.01%
- Population Mitochondria Different-Phenotype (%) [3]: 10.91% and 10.07%
- Population Mitotic Cells (%) [3]: 97.3% and 92%
- Population Normal (%) [3]: 100%
- Population Pyknosed Nuclei (%) [3]: 22.7% and 13.66%
- Population Tubulin-Different-Phenotype (%) [3]: 11.82% and 11.41%
- Total Cell Count [3]: 163 and 183
- Population Apoptotic (%) [4]: 13.85% and 28.57%
- Population Fragmented Nuclei (%) [4]: 9.6% and 8.97%
- Population Healthy Nuclei (%) [4]: 53.67% and 78.48%
- Population Hoechst High Intensity Objects (%) [4]: 0%
- Population Membrane Permeable-Phenotype (%) [4]: 2.11% and 0.57%
- Population Mitochondria Different-Phenotype (%) [4]: 21.05% and 24.57%
- Population Mitotic Cells (%) [4]: 86.15% and 71.43%
- Population Normal (%) [4]: 100%
- Population Pyknosed Nuclei (%) [4]: 36.72% and 12.56%
- Population Tubulin-Different-Phenotype (%) [4]: 45.26% and 44%
- Total Cell Count [4]: 177 and 223
- Population Fragmented Nuclei (%) [5]: 10.22% and 4.66%
- Population Healthy Nuclei (%) [5]: 83.33% and 86.53%
- Population Hoechst High Intensity Objects (%) [5]: 0%
- Population Membrane Permeable-Phenotype (%) [5]: 1.94% and 0%
- Population Mitotic Cells (%) [5]: 75% and 94.12%
- Population Normal (%) [5]: 100%
- Population Pyknosed Nuclei (%) [5]: 6.45% and 8.81%
- Population Tubulin-Different-Phenotype (%) [5]: 7.74% and 11.98%
- Total Cell Count [5]: 186 and 193
- Population Apoptotic (%) [6]: 21.88% and 28.57%
- Population Fragmented Nuclei (%) [6]: 11.48% and 7.92%
- Population Healthy Nuclei (%) [6]: 73.21% and 86.25%
- Population Hoechst High Intensity Objects (%) [6]: 0%
- Population Membrane Permeable-Phenotype (%) [6]: 0.65% and 0.97%
- Population Mitochondria Different-Phenotype (%) [6]: 25.49% and 13.53%
- Population Mitotic Cells (%) [6]: 78.12% and 71.43%
- Population Normal (%) [6]: 100%
- Population Pyknosed Nuclei (%) [6]: 15.31% and 5.83%
- Population Tubulin-Different-Phenotype (%) [6]: 24.18% and 39.61%
- Total Cell Count [6]: 209 and 240
